From ChEMBL document CHEMBL3098017, “Discovery and in Vivo Evaluation of Potent Dual CYP11B2 (Aldosterone Synthase) and CYP11B1 Inhibitors” (ACS Med Chem Lett, 2013)

Tests used:
[1] = system: Rattus norvegicus; test: Reduction of angiotensin 2-stimulated plasma aldosterone time-weighted average (0 to 8 hrs) in Sprague-Dawley rat at 1 mg/kg, po; assay type: functional; design: scale not given: the % may be the effect or the level left
In short: (§1)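 Angiotensin-II infusion in Sprague–Dawley rats (n = 3) raised baseline plasma aldosterone; oral dosing in corn starch/water or HCl (1.5 equiv of 1 N)/cornstarch/water; plasma sampled at set times; time-weighted average drug level 0–8 h; time-weighted average % fall in plasma aldosterone from baseline.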

[2] = molecular target: T1, Cytochrome P450 11B2, mitochondrial (Homo sapiens, UniProt P19099); test: Inhibition of CYP11B2 in human NCI-H295R cells assessed as inhibition of angiotensin-2-induced aldosterone production after 24 hrs by RIA; assay type: cell-based
T1 sequence (P19099 whole entry): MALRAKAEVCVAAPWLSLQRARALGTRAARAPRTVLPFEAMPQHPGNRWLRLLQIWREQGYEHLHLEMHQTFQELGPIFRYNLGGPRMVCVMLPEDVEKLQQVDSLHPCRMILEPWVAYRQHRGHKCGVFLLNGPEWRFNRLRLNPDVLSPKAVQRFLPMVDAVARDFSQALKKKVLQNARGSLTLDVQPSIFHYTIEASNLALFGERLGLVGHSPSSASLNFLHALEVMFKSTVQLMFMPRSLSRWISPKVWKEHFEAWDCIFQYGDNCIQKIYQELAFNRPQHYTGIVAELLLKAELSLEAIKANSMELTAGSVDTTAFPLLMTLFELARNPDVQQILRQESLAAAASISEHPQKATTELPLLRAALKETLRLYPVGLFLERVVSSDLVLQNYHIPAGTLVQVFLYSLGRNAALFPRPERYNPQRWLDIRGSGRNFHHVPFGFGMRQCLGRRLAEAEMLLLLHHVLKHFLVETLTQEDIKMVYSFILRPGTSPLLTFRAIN

[3] = system: Rattus norvegicus; test: Time-weighted average (0 to 8 hrs) in Sprague-Dawley rat at 1 mg/kg, po; assay type: ADME, organism-based; design: dose 1 mg/kg, route oral; details: in vivo; in short: as §1
[4] = Oral bioavailability in Sprague-Dawley rat at 1 mg/kg; assay type: ADME, organism-based; details: in vivo
In short: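 Sprague–Dawley rats (n = 3), oral dose in corn starch/water or HCl (1.5 equiv of 1 N)/cornstarch/water; %F calculated against a 0.3 mg/kg intra-arterial dose.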

[5] = molecular target: T2, Aromatase (Homo sapiens, UniProt P11511)
T2 sequence (P11511 whole entry): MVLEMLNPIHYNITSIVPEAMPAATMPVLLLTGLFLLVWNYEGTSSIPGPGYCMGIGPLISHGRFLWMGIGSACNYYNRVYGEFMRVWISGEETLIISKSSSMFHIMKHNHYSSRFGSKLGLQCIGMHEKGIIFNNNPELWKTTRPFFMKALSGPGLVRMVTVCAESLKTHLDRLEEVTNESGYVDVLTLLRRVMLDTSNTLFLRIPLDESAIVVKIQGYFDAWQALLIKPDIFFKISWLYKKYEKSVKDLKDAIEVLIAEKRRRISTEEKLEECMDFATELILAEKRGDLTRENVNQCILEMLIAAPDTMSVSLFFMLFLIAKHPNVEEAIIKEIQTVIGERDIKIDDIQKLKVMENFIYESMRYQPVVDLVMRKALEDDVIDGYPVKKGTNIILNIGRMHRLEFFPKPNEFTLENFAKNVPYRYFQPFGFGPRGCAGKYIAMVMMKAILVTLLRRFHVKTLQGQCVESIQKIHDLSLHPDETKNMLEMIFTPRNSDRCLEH

[6] = molecular target: T1, Cytochrome P450 11B2, mitochondrial; test: Inhibition of human recombinant CYP11B2 using 11-deoxycorticosterone as substrate by cell-based assay
[7] = molecular target: T3, Cytochrome P450 11B1, mitochondrial (Homo sapiens, UniProt P15538); test: Inhibition of human recombinant CYP11B1 using 11-deoxycortisol as substrate by cell-based assay
T3 sequence (P15538 whole entry): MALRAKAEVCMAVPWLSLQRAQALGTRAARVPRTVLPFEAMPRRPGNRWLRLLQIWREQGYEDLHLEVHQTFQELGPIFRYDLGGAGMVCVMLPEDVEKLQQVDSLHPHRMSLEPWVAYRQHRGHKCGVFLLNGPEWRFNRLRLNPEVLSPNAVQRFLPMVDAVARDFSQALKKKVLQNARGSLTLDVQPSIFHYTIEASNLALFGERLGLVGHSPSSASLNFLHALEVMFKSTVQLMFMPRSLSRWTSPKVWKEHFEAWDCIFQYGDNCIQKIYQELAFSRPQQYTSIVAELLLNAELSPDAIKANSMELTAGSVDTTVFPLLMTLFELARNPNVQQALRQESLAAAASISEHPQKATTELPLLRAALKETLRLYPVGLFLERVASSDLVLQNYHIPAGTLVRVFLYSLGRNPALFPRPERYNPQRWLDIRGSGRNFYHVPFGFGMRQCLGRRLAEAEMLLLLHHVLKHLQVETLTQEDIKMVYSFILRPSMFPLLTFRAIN

[8] = molecular target: T4, CYP19 (aromatase) (Homo sapiens, UniProt P11511); test: Inhibition of human CYP19 at 1 uM preincubated for 10 mins followed by protein addition measured after 90 mins by fluorimetric analysis relative to control
T4 sequence (P11511 whole entry): T2 sequence (P11511 whole entry)

[9] = molecular target: T5, Cytochrome P450 11B2, mitochondrial (Rattus norvegicus, UniProt P30099); test: Inhibition of rat recombinant CYP11B2 using 11-deoxycorticosterone as substrate by cell-based assay
T5 sequence (P30099 whole entry): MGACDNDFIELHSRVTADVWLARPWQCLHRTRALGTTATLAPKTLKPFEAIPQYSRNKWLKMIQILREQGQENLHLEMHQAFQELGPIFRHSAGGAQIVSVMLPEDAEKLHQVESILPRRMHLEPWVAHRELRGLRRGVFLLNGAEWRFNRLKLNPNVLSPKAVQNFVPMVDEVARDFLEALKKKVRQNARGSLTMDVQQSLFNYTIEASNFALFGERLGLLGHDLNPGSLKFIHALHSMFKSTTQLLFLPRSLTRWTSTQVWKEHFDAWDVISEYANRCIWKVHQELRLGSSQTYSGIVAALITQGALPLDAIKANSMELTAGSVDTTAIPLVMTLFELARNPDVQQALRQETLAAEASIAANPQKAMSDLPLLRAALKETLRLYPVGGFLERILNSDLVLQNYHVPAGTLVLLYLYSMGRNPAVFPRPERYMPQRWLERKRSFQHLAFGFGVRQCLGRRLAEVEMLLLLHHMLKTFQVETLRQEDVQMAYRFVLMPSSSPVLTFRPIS

[10] = molecular target: T6, Cytochrome P450 11B1, mitochondrial (Rattus norvegicus, UniProt P15393); test: Inhibition of rat recombinant CYP11B1 using 11-deoxycortisol as substrate by cell-based assay
T6 sequence (P15393 whole entry): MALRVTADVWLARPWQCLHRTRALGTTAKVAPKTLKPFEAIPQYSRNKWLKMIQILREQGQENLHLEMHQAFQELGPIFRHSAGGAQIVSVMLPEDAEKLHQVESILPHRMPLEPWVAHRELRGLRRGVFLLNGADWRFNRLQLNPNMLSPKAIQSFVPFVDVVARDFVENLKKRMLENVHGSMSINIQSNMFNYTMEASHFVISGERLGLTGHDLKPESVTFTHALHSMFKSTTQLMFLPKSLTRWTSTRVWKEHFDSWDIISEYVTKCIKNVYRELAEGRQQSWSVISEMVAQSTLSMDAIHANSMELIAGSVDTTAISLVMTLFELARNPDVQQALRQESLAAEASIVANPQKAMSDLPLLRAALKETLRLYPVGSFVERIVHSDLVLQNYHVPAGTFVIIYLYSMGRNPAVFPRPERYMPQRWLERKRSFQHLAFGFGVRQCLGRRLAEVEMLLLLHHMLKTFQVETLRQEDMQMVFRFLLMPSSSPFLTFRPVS

[11] = molecular target: Cytochrome P450 2C9 (Homo sapiens, UniProt P11712)
Sequence of Cytochrome P450 2C9 (P11712 whole entry): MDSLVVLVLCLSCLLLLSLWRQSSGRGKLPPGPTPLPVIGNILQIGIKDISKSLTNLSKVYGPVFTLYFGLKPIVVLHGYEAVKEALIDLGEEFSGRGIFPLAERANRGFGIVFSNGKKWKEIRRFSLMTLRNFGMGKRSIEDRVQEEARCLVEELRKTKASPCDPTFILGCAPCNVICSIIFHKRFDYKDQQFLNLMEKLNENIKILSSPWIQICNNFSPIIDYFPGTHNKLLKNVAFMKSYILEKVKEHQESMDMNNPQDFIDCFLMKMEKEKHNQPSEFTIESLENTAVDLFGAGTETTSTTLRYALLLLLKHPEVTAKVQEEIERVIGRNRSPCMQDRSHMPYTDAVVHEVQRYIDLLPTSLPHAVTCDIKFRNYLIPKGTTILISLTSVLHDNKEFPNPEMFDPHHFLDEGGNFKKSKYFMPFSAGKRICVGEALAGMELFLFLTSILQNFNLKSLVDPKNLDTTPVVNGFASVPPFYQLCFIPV

[12] = molecular target: Cytochrome P450 2D6 (Homo sapiens, UniProt P10635)
Sequence of Cytochrome P450 2D6 (P10635 whole entry): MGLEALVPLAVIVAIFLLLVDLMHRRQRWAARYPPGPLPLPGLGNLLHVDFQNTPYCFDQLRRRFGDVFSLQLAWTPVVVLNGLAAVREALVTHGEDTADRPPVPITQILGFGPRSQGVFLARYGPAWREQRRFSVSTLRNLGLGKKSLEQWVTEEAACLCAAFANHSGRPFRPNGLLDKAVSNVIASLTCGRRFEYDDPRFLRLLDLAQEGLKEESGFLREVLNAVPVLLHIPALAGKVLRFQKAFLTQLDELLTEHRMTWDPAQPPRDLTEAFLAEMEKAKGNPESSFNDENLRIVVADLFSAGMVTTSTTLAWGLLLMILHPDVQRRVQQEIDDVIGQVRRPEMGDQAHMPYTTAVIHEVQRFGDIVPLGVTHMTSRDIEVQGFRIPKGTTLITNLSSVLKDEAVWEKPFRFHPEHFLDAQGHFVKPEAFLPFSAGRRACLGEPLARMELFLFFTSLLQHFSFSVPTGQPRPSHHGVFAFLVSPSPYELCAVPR

Row | SMILES | IC50 [2] [nM] | Cave [3] [nM] | bioavailability [4] [%] | inhibition at 1.5 h, 1 µM [8] [%] | Activity [1] [%] | also measured
1 | Fc1ccc(-c2ccccc2[C@H]2CCCCc3cncn32)cc1 | 2 | 152 | 8 |  | 73 | 
2 | c1ccc(-c2ccccc2[C@H]2CCCCc3cncn32)cc1 | 2 | 4 | < 1 |  | 27 | 
3 | N#Cc1ccc([C@H]2CCCCc3cncn32)c(F)c1 | 42 |  |  |  | 69 | IC50 [5]: 1100 nM; IC50 [6]: 3.2 nM; IC50 [7]: 7.2 nM
4 | N#Cc1ccc([C@H]2CCCCc3cncn32)c(Cl)c1 | 16 |  |  | 100 |  | 
5 | COc1cc(C#N)ccc1[C@H]1CCCCc2cncn21 | 520 |  |  |  |  | 
6 | COC(=O)[C@]1(c2ccc(C#N)cc2OC)CCc2cncn21 | 3 |  |  |  |  | 
7 | N#Cc1ccc([C@@]2(C(=O)OCc3ccc(F)cc3)CCc3cncn32)c(Cl)c1 | 1.5 |  |  | 95 |  | IC50 [6]: 3.8 nM; IC50 [7]: < 0.1 nM
8 | Fc1ccc(-c2ccccc2[C@H]2CCc3cncn32)cc1 | 140 |  |  |  |  | 
9 | COc1cc(C#N)ccc1[C@H]1CCc2cncn21 | 5 | 33 | 18 | 80 | 50 | 
10 | N#Cc1ccc([C@H]2CCCc3cncn32)c(-c2ccccc2)c1 | 56 |  |  |  |  | 
11 | c1ccc(-c2ccccc2[C@H]2CCCc3cncn32)cc1 | 37 |  |  |  |  | 
12 | N#Cc1ccc([C@H]2CCCc3cncn32)c(F)c1 | 87 |  |  | 20 |  | 
13 | N#Cc1ccc([C@H]2CCCCc3cncn32)c(-c2ccc(F)cc2)c1 | 1 | 6 | 1 |  | 66 | IC50 [9]: 1 nM; IC50 [10]: 0.3 nM; IC50 [6]: 0.4 nM; IC50 [7]: 0.3 nM
14 | Cc1cc(C#N)ccc1C1CCCc2cncn21 (racemic) | 464 |  |  | 100 |  | 
15 | COc1cc(C#N)ccc1C1CCCc2cncn21 (racemic) | 390 |  |  | 100 |  | 

Further lines, with some results ahead:

Row | IC50 [2] [nM] | Cave [3] [nM] | bioavailability [4] [%] | inhibition at 1.5 h, 1 µM [8] [%] | SMILES | Activity [1] [%] | also measured
16 | 17 | 6 | 1 |  | COC(=O)[C@]1(c2ccc(C#N)cc2Cl)CCc2cncn21 | 81 | IC50 [5]: 50 nM
17 | 351 |  |  |  | COC(=O)[C@]1(c2ccc(C#N)cc2F)CCc2cncn21 |  | 
18 | 5 | 15 | 8 | 45 | COc1cc(C#N)ccc1[C@@]1(C(=O)N(C)Cc2ccc(F)cc2)CCc2cncn21 | 35 | 
19 | 441 |  |  |  | c1ccc(-c2ccccc2[C@H]2CCc3cncn32)cc1 |  | 
20 | 13 | 152 | 59 |  | N#Cc1ccc([C@H]2CCc3cncn32)c(Cl)c1 | 51 | 
21 | 8 |  |  | 87 | Cc1cc(C#N)ccc1[C@H]1CCc2cncn21 |  | IC50 [9]: 24 nM; IC50 [10]: 386 nM; IC50 [6]: 0.9 nM; IC50 [7]: 1.5 nM
22 | 10 |  |  | 47 | N#Cc1ccc([C@H]2CCc3cncn32)c(Br)c1 |  | 
23 | 792 |  |  | 99 | N#Cc1ccc(C2CCCc3cncn32)c(Cl)c1 (racemic) |  | 
24 |  | 377 | 42 |  | N#Cc1ccc([C@H]2CCc3cncn32)c(F)c1 [OSILODROSTAT] | 65 | IC50 [9]: 111 nM; IC50 [11]: > 10 µM; IC50 [12]: > 10 µM
